In ChEMBL document CHEMBL1149154, “Comparative molecular field analysis and comparative molecular similarity indices analysis of thalidomide analogues as angiogenesis inhibitors” (2004):

Species on record: Rattus norvegicus
Assay: Inhibition of microvessel outgrowth in the rat aortic ring assay
Format: functional, Aorta
Design: concentration or dose not given beside the values
Summary of the method: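 Aortic 1 mm cross-sections from 6–8-week-old male Sprague–Dawley rats, periadventitial fat removed, embedded between Matrigel layers (37 °C, 5% CO2). Cultured 24 h in EGM-II, then switched to EBM-II with 2% FBS, amphotericin B and gentamicin. Compounds in DMSO added to medium daily for 4 days (vehicle 0.5% DMSO; carboxyamidotriazole positive control). Microvessel growth photographed on day 5.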

Compound	Inhibition
COCN1C(=O)CCC(N2C(=O)c3ccccc3C2=O)C1=O (centres undefined)	13%
O=C1CC(N2C(=O)c3ccccc3C2=O)C(=O)N1 (centres undefined)	9.75%
O=C1NCCCC1N1C(=O)c2ccccc2S1(=O)=O (centres undefined) [SUPIDIMIDE]	4.5%
NC(=O)CCC(C(=O)O)N1C(=O)c2ccccc2C1=O (centres undefined) [2-PHTHALIMIDOGLUTARAMIC ACID]	1.75%
CC(C)CCCC(C)C1CCC2C3CC=C4CC(OC(=O)CN5C(=O)CCC(N6C(=O)c7ccccc7C6=O)C5=O)CCC4(C)C3CCC12C (centres undefined)	25.25%
O=C1CCC(N2C(=O)c3cc(O)c(O)cc3C2=O)C(=O)N1 (centres undefined)	38.75%
O=C1NC(=O)C(N2C(=O)c3ccccc3C2=O)CC1O (centres undefined)	3.75%
NC(=O)C(CCC(=O)O)N1C(=O)c2ccccc2C1=O (centres undefined)	15.25%
CC(C)CCCC(C)C1CCC2C3CC=C4CC(OC(=O)N5C(=O)CCC(N6C(=O)c7ccccc7C6=O)C5=O)CCC4(C)C3CCC12C (centres undefined)	50%
Cc1ccc(C)c2c1C(=O)N(c1ccc(F)cc1F)C2=O	18%
CCC1(N2C(=O)c3cccc([N+](=O)[O-])c3C2=O)C(=O)NC(=O)N(c2ccccc2)C1=O (centres undefined)	1.75%
Cl.NCC(=O)OCN1C(=O)CCC(N2C(=O)c3ccccc3C2=O)C1=O (centres undefined)	71.33%
CC(C)C(N)C(=O)OCN1C(=O)CCC(N2C(=O)c3ccccc3C2=O)C1=O.Cl (centres undefined)	88%
CCOCN1C(=O)CCC(N2C(=O)c3ccccc3C2=O)C1=O (centres undefined)	32%
O=C(O)C(C(=O)O)N1C(=O)c2ccccc2C1=O	-2%
CCC1(N2C(=O)c3c(F)c(F)c(F)c(F)c3C2=O)C(=O)NC(=O)N(c2ccccc2)C1=O (centres undefined)	75.75%
O=C(O)CCC(C(=O)O)N1C(=O)c2ccccc2C1=O (centres undefined)	10.75%
O=C(O)CCC(NC(C(=O)O)N1C(=O)c2ccccc2C1=O)C(=O)O (centres undefined)	25.75%
O=C1c2ccccc2C(=O)N1c1ccc(F)cc1F	-4.75%
O=C1c2ccccc2C(=O)N1c1cnc(O)nc1O	5.75%

Compound	Inhibition
CC(C)(C)OC(=O)C(C(=O)NC(C(=O)O)C(=O)O)N1C(=O)c2ccccc2C1=O (centres undefined)	13.25%
CCC1(N2C(=O)c3ccccc3C2=O)C(=O)NC(=O)N(c2ccccc2)C1=O (centres undefined)	-0.5%
[N-]=[N+]=NCN1C(=O)CCC(N2C(=O)c3ccccc3C2=O)C1=O (centres undefined)	24.67%
NC(=O)c1ccc[n+](CN2C(=O)CCC(N3C(=O)c4ccccc4C3=O)C2=O)c1.[Cl-] (centres undefined)	29.67%
O=C1c2c(F)c(F)c(F)c(F)c2C(=O)N1c1ccc(F)cc1F	39.75%
O=C1c2c(F)c(F)c(F)c(F)c2C(=O)N1c1cnc(O)nc1O	15.25%
O=C(O)CN1C(=O)CCC(N2C(=O)c3ccccc3C2=O)C1=O (centres undefined)	39.75%
NC(Cc1ccccc1)C(=O)OCN1C(=O)CCC(N2C(=O)c3ccccc3C2=O)C1=O (centres undefined)	4%
O=C1CCC(N2Cc3ccccc3C2=O)C(=O)N1 (centres undefined)	11.25%
O=C1CCC(N2C(=O)c3ccccc3C2=O)C(=O)O1 (centres undefined)	42%
Nc1cccc2c1C(=O)N(C1CCC(=O)NC1=O)C2=O (centres undefined) [POMALIDOMIDE]	5.5%
O=C1CCC(N2C(=O)c3ccccc3C2=O)C(=O)N1CO (centres undefined)	21%
CC(C)(C)OC(=O)NCC(=O)OCN1C(=O)CCC(N2C(=O)c3ccccc3C2=O)C1=O (centres undefined)	40.25%
O=C1CCC(N2C(=O)c3ccc(O)c(O)c3C2=O)C(=O)N1 (centres undefined)	10.25%
O=C1c2cccc([N+](=O)[O-])c2C(=O)N1c1cn(-c2ccccc2)c(=O)[nH]c1=O	-23.33%
CC(C(=O)OCN1C(=O)CCC(N2C(=O)c3ccccc3C2=O)C1=O)N(C)C(=O)OC(C)(C)C (centres undefined)	56.5%
O=C1CCC(NC(=O)C(C(=O)O)N2C(=O)c3ccccc3C2=O)C(=O)N1 (centres undefined)	11.67%
CC(C)(C)OC(=O)NC(Cc1ccccc1)C(=O)OCN1C(=O)CCC(N2C(=O)c3ccccc3C2=O)C1=O (centres undefined)	33.75%
COc1cc2c(cc1OC)C(=O)N(C1CCC(=O)NC1=O)C2=O (centres undefined)	23.25%
